# Experimental data: ChEMBL document CHEMBL3271979, “Inhibition of solid tumors by nitrosoureas. 1. Lewis lung carcinoma” (1977)
# Activity calls are given as the source filed them. No cut-off for these calls is given here.
# Tests used:
# [1] = Antitumor activity against mouse early Lewis lung carcinoma allografted in BDF1 mouse assessed as increase in host life span at 20 mg/kg, ip administered as single dose on 1 or 2 days post-tumor implantation; type: functional; conditions: route intraperitoneal
# In short: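 BDF1 mice (C57Blk/6 × DBA/2) implanted sc by trocar with ~40 mg Lewis lung tumor fragments from bacteriologically sterile donor tumors. Single ip dose on day 1 or 2, as a solution or suspension in water (CMC or gum acacia) or saline (HPC or Tween 80). Read-out is […]. Same-dose toxicity controls were run in nontumor-bearing mice.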
# [2] = Antitumor activity against mouse early Lewis lung carcinoma allografted in ip dosed BDF1 mouse assessed as disease cure administered as single dose on 1 or 2 days post-tumor implantation measured for 80 days post-drug treatment; type: functional
# In short: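 BDF1 mice implanted sc by trocar with ~40 mg Lewis lung fragments from sterile donor tumors. A single ip dose was given on day 1 or 2 after implant, in water or saline vehicle. Cures were scored in animals observed for at least 80 days after treatment. Drug-toxicity controls were matched non-tumor-bearing mice monitored for body weight and deaths.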
# [3] = system: Mus musculus; assay: Antitumor activity against mouse advanced Lewis lung carcinoma allografted in BDF1 mouse assessed as disease cure at 30 mg/kg, ip administered as single dose on 7th day post-tumor implantation measured for 80 days post-drug treatment; type: functional, organism-based; set-up: dose 30 mg/kg
# In short: (§1)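 BDF1 mice (C57Blk/6 × DBA/2) implanted sc by trocar with Lewis lung tumor fragments of about 40 mg, taken only from bacteriologically sterile donor tumors. Mice bearing tumors of about 400 mg (day 6-7) were selected. Each received a single ip dose on day 7, at or below the LD10 in normal mice. Groups were of 10 mice. Tumor weight was taken from calipers as w = ab²/2, measured at least twice weekly. Matched non-tumor mice served as toxicity controls.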
# [4] = Antitumor activity against mouse early Lewis lung carcinoma allografted in BDF1 mouse assessed as increase in host life span at 13 mg/kg, ip administered as single dose on 1 or 2 days post-tumor implantation; type: functional; conditions: route intraperitoneal
# In short: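 Early disease: BDF1 mice carrying sc trocar implants of about 40 mg Lewis lung fragments. One ip dose given on day 1 or 2 after implant, in distilled water or saline, at ≤0.5 ml. Endpoints were % increase in life-span of dying animals and delay in days for the primary tumor to reach 1 g. Untreated controls served as reference.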
# [5] = Ratio of ED50 for antitumor activity against mouse L1210 cells allografted in ip dosed mouse to LD10 for mouse
# [6] = system: Mus musculus; assay: Antitumor activity against mouse advanced Lewis lung carcinoma allografted in ip dosed BDF1 mouse assessed as disease cure administered as single dose on day 6 or 7 post-tumor implantation; type: functional, organism-based; in short: as §1
# [7] = system: Mus musculus; assay: Antitumor activity against mouse advanced Lewis lung carcinoma allografted in BDF1 mouse assessed as disease cure at 20 mg/kg, ip administered as single dose on 7th day post-tumor implantation measured for 80 days post-drug treatment; type: functional, organism-based; set-up: dose 20 mg/kg; in short: as §1
# [8] = system: Mus musculus; assay: Antitumor activity against mouse advanced Lewis lung carcinoma allografted in ip dosed BDF1 mouse assessed as complete regression of established tumor administered as single dose on day 6 or 7 post-tumor implantation; type: functional, organism-based; in short: as §1
# [9] = Antitumor activity against mouse advanced Lewis lung carcinoma allografted in BDF1 mouse assessed as increase in host life span at 30 mg/kg, ip administered as single dose on 7th day post-tumor implantation; type: functional; conditions: route intraperitoneal
# In short: (§2)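 BDF1 mice (C57Blk/6 × DBA/2) implanted sc by trocar with about 40 mg Lewis lung tumor fragments from bacteriologically sterile donors. Advanced-disease groups held tumors of about 400 mg by day 6-7, sized by caliper (w = ab²/2). Single ip injection on day 7, in water or saline vehicle, at or below the LD10 in normal mice. Tumors measured at least twice weekly.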
# [10] = Antitumor activity against mouse advanced Lewis lung carcinoma allografted in BDF1 mouse assessed as increase in host life span at 20 mg/kg, ip administered as single dose on 7th day post-tumor implantation; type: functional; conditions: route intraperitoneal; in short: as §2
# [11] = Antitumor activity against mouse early Lewis lung carcinoma allografted in BDF1 mouse assessed as time delay in tumor growth at 13 mg/kg, ip administered as single dose on 1 or 2 days post-tumor implantation; type: functional; conditions: route intraperitoneal
# In short: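 Sc trocar implants of about 40 mg Lewis lung fragments in BDF1 mice. A single ip injection was given on day 1 or 2, in water or physiological saline, at ≤0.5 ml. Tumor size came from caliper length and width as w = ab²/2, measured at least twice weekly. Growth delay is the extra days taken to reach 1 g, compared with untreated controls.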
# [12] = Antitumor activity against mouse advanced Lewis lung carcinoma allografted in BDF1 mouse assessed as increase in host life span at 52 mg/kg, ip administered as single dose on 7th day post-tumor implantation; type: functional; conditions: route intraperitoneal; in short: as §2
# [13] = system: Mus musculus; assay: Antitumor activity against mouse advanced Lewis lung carcinoma allografted in BDF1 mouse assessed as disease cure at 52 mg/kg, ip administered as single dose on 7th day post-tumor implantation measured for 80 days post-drug treatment; type: functional, organism-based; set-up: dose 52 mg/kg; in short: as §1
# [14] = system: Mus musculus; assay: Antitumor activity against mouse advanced Lewis lung carcinoma allografted in BDF1 mouse assessed as complete regression of established tumor at 9 mg/kg, ip administered as single dose on 7th day post-tumor implantation; type: functional, organism-based; set-up: dose 9 mg/kg; in short: as §1
# [15] = Antitumor activity against mouse advanced Lewis lung carcinoma allografted in BDF1 mouse assessed as increase in host life span at 9 mg/kg, ip administered as single dose on 7th day post-tumor implantation; type: functional; conditions: route intraperitoneal; in short: as §2
# [16] = system: Mus musculus; assay: Antitumor activity against mouse advanced Lewis lung carcinoma allografted in BDF1 mouse assessed as disease cure at 9 mg/kg, ip administered as single dose on 7th day post-tumor implantation measured for 80 days post-drug treatment; type: functional, organism-based; set-up: dose 9 mg/kg; in short: as §1
# [17] = Antitumor activity against mouse advanced Lewis lung carcinoma allografted in BDF1 mouse assessed as increase in host life span at 62 mg/kg, ip administered as single dose on 7th day post-tumor implantation; type: functional; conditions: route intraperitoneal; in short: as §2
# [18] = system: Mus musculus; assay: Antitumor activity against mouse advanced Lewis lung carcinoma allografted in BDF1 mouse assessed as complete regression of established tumor at 62 mg/kg, ip administered as single dose on 7th day post-tumor implantation; type: functional, organism-based; set-up: dose 62 mg/kg; in short: as §2
# [19] = system: Mus musculus; assay: Antitumor activity against mouse advanced Lewis lung carcinoma allografted in BDF1 mouse assessed as disease cure at 62 mg/kg, ip administered as single dose on 7th day post-tumor implantation measured for 80 days post-drug treatment; type: functional, organism-based; set-up: dose 62 mg/kg; in short: as §2
# [20] = Antitumor activity against mouse advanced Lewis lung carcinoma allografted in BDF1 mouse assessed as increase in host life span at 93 mg/kg, ip administered as single dose on 7th day post-tumor implantation; type: functional; conditions: route intraperitoneal; in short: as §2
# [21] = Antitumor activity against mouse advanced Lewis lung carcinoma allografted in ip dosed BDF1 mouse assessed as increase in host lifespan administered as single dose on day 6 or 7 post-tumor implantation; type: functional
# In short: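 Advanced Lewis lung model: about 40 mg fragments implanted sc by trocar into BDF1 mice, and mice with tumors of about 400 mg (day 6-7) selected. Tumor weight from calipers, w = ab²/2. Agent given as one ip dose in distilled water or physiological saline. Nontumor-bearing mice received matching doses as toxicity controls.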
# [22] = system: Mus musculus; assay: Antitumor activity against mouse advanced Lewis lung carcinoma allografted in BDF1 mouse assessed as complete regression of established tumor at 93 mg/kg, ip administered as single dose on 7th day post-tumor implantation; type: functional, organism-based; set-up: dose 93 mg/kg; in short: as §2
# [23] = system: Mus musculus; assay: Antitumor activity against mouse advanced Lewis lung carcinoma allografted in BDF1 mouse assessed as disease cure at 93 mg/kg, ip administered as single dose on 7th day post-tumor implantation measured for 80 days post-drug treatment; type: functional, organism-based; set-up: dose 93 mg/kg; in short: as §2
# [24] = system: Mus musculus; assay: Antitumor activity against mouse advanced Lewis lung carcinoma allografted in BDF1 mouse assessed as disease cure at 11 mg/kg, ip administered as single dose on 7th day post-tumor implantation measured for 80 days post-drug treatment; type: functional, organism-based; set-up: dose 11 mg/kg; in short: as §1
# [25] = Antitumor activity against mouse advanced Lewis lung carcinoma allografted in BDF1 mouse assessed as increase in host life span at 11 mg/kg, ip administered as single dose on 7th day post-tumor implantation; type: functional; conditions: route intraperitoneal; in short: as §2
smiles,measurement,setting,value
O=NN(CCCl)C(=O)N[C@H]1CC[C@@H](C(=O)O)CC1,ILS at 20 mg/kg,[1],0%
same,Activity,[2],>50%
same,Activity,[3],inactive
same,ILS at 13 mg/kg,[4],35%
same,Ratio,[5],0.6
same,Activity,[6],inactive
same,Activity,[7],inactive
same,inhibition,[8],Active
same,ILS at 30 mg/kg,[9],79%
same,ILS at 20 mg/kg,[10],90%
same,Time,[11],23 days
CC1(C)CCC(NC(=O)N(CCF)N=O)CC1,Activity,[6],inactive
same,ILS at 52 mg/kg,[12],100%
same,Activity,[13],inactive
same,inhibition,[8],Active
O=NN(CCF)C(=O)NC1CC2CCC1C2 (configuration not stated),inhibition,[14],inactive
same,ILS at 9 mg/kg,[15],40%
same,Activity,[16],inactive
Cc1ccc(S(=O)(=O)NC(=O)N(CCCl)N=O)cc1,Activity,[6],inactive
same,ILS at 62 mg/kg,[17],28%
same,inhibition,[18],inactive
same,Activity,[19],inactive
same,inhibition,[8],inactive
same,ILS at 93 mg/kg,[20],28%
same,ILS,[21],>25%
same,inhibition,[22],inactive
same,Activity,[23],inactive
O=NN(CCCl)C(=O)NC1CCS(=O)(=O)CC1,Activity,[6],inactive
same,Activity,[24],inactive
same,inhibition,[8],inactive
same,ILS at 11 mg/kg,[25],27%
same,ILS,[21],>25%
